Screening data: PubChem BioAssay, several laboratories
Most compounds without a hit are left out; they make up all but 2.4% or so of the library.
DAGLB inhibitor – diacylglycerol lipase beta (human) inhibition. Q8NCG7. HEK293T DAGLB membrane lysate, EnzChek fluorogenic substrate. inhibition, % at 5.17 µM. actives 0.059% (n = 340,000); in the data active means inhibition above about 34%;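 further: 0% = enzyme with vehicle and 100% = wells lacking enzyme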
CendR NRP1 mod – alters CendR peptide binding to human NRP-1; FAM-RPARPAR peptide binding to NRP-1, fluorescence polarization; inhibition, % at 25 µM; actives 0.85% (n = 360,000);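 active means inhibition or corrected inhibition above about 18%, plus a signal ratio from 0.5 to 1.5, limit read from the data, passing the limit was not always enough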
Target sequence (O14786 whole entry, looked up): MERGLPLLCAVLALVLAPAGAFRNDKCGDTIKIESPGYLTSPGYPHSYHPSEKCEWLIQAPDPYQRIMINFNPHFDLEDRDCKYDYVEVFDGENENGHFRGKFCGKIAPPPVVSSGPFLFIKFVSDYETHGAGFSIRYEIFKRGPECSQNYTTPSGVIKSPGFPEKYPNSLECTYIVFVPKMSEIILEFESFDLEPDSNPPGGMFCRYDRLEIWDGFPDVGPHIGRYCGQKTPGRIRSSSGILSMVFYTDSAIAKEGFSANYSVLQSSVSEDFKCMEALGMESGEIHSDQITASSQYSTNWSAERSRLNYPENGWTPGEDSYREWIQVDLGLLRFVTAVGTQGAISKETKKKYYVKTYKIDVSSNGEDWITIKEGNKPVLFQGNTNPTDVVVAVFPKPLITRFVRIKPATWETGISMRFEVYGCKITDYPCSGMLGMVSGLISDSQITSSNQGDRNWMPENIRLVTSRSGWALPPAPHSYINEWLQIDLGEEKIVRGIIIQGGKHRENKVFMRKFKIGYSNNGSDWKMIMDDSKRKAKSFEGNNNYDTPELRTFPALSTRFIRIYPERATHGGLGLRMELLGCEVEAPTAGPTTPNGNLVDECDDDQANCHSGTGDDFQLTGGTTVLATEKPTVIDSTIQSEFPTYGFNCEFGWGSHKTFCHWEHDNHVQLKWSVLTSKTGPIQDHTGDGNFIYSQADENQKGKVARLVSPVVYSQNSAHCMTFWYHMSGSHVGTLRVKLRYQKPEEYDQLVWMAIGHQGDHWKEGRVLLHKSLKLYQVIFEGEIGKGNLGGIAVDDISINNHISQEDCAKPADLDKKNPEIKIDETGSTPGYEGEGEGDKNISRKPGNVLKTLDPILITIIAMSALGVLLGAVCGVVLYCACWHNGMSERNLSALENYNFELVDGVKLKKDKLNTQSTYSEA
Myeloid diff MLP – myeloid differentiation induction | ER-HoxA9 myeloid progenitors, lysozyme-GFP differentiation, flow cytometry | calls only at 10 µM | actives 1% (n = 360,000) | AID 624256;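 active means normalized GFP-positive differentiation at or above the plate's own cutoff, the solvent-only control mean plus 3 SD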;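 further: cells exposed to compound for four days before flow analysis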
SENP1 FRET inh – inhibitors of human SENP1 SUMO protease catalytic domain; recombinant SENP1 catalytic domain, CyPet-SUMO1-YPet FRET cleavage; actives 0.21% (n = 360,000); Q9P0U3; AID 624204; inhibition, % at 10 µM;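 active means inhibition at least 30% at 10 µM, raw YFP signal under a set limit, fluorescence ratio 0.5 to 1.5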;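 further: 0% = enzyme with DMSO and 100% = no enzyme wells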
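Assay system: hSENP1 catalytic domain, recombinant. Amount: SENP1 enzyme, 20 pM final. Schedule: 50 min reaction, RT, dark. Technique: FRET, CFP and YFP emission. Control set: no-enzyme wells low, DMSO-plus-enzyme wells high control.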
MT1-MMP act inh – MT1-MMP (human) activation inhibition; P50281; AID 651647; HT1080 RFP-PRO-GFP cells, GFP/RFP ratio fluorescence, overnight; percent of plate control window, DMSO zero; actives 0.061% (n = 360,000); GFP/RFP ratio change, % at 20 µM;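 active means GFP/RFP ratio change of at least 30% with cell ATP level not reduced by more than half and red fluorescence within 50% of control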
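Assay system – RFP-PRO-GFP reporter HT1080 cells · Compound dosing – single dose of 20 µM compound, 1% DMSO final · Incubation – overnight compound exposure at 37 °C · Measure – GFP/RFP fluorescence ratio · Benchmarks – DMSO wells and RFP-L50D-GFP cells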
MIN6 prolif – induces beta-cell replication in MIN6 cells; MIN6 cells proliferation, ATPlite luminescence, 48 h; cells starved in 0.2% serum; 100% = growth in 10% serum; actives 0.29% (n = 330,000); proliferation, % at 10 µM; AID 2380;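 active means compounds whose signal lies at least 3.5 SD above the mean of all wells on their plate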;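 further: 0% = DMSO-treated cells in low-serum medium and 100% = 10% serum control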
* = called active by the depositor.

Cc1c(CCC(=O)O)c(=O)oc2cc3occ(-c4ccc(Br)cc4)c3cc12 was read as DAGLB inhibitor 5, CendR NRP1 mod -57, Myeloid diff MLP active, SENP1 FRET inh 0, MT1-MMP act inh 0 and MIN6 prolif -5.
`COc1ccc(Cl)cc1Cn1c(C)c(C(=O)NCc2cccc(C(F)(F)F)c2)sc1=O` gave CendR NRP1 mod 27*, Myeloid diff MLP inactive, SENP1 FRET inh 2 and MT1-MMP act inh -4.
`Cc1ccc(NC(=O)c2ccc(Cl)c(S(=O)(=O)N3CCc4ccccc43)c2)nc1` gave DAGLB inhibitor -1, CendR NRP1 mod -7, Myeloid diff MLP inactive, SENP1 FRET inh -1 and MT1-MMP act inh 1.
`CS(=O)(=O)N1N=C(c2cccs2)CC1c1ccccc1O` (stereo unspecified) gave DAGLB inhibitor -3, CendR NRP1 mod -32, Myeloid diff MLP inactive, SENP1 FRET inh -3, MT1-MMP act inh -9 and MIN6 prolif 2.
Nc1nc2ccccc2cc1C(=O)NCc1ccc(-c2ccccc2)cc1 was read as CendR NRP1 mod -15, Myeloid diff MLP inconclusive, SENP1 FRET inh -28 and MT1-MMP act inh 13.
For N#C/C(=C/C1=C(N2CCOCC2)C(=C/c2ccccc2)/CC1)C(=O)Nc1ccccc1F the results were DAGLB inhibitor 1, CendR NRP1 mod -152, Myeloid diff MLP active, SENP1 FRET inh 55 and MT1-MMP act inh 8.
For COc1cc(CNC(C)(C)CO)cc(Br)c1OCc1ccc(Cl)cc1Cl the results were DAGLB inhibitor 2, CendR NRP1 mod 6, Myeloid diff MLP inconclusive, SENP1 FRET inh 2, MT1-MMP act inh -9 and MIN6 prolif -7.
For COC(=O)c1ccc2c(c1)NC(=O)c1ccccc1S2 the results were DAGLB inhibitor 0, CendR NRP1 mod -2, Myeloid diff MLP inactive, SENP1 FRET inh -2, MT1-MMP act inh 3 and MIN6 prolif 1.
CC(=O)N1CCCc2ccc(NS(=O)(=O)c3ccc(C)c(C)c3)cc21 was read as DAGLB inhibitor 2, CendR NRP1 mod -4, Myeloid diff MLP active, SENP1 FRET inh 2, MT1-MMP act inh 1 and MIN6 prolif -4.
CCCN1C(=O)/C(=C/c2c(N3CCNC(=O)C3CC(=O)OCC)nc3c(C)cccn3c2=O)SC1=S (stereo unspecified) was read as DAGLB inhibitor -84, CendR NRP1 mod 133, Myeloid diff MLP active, SENP1 FRET inh -33, MT1-MMP act inh -28 and MIN6 prolif -4.
`COc1ccc(-c2nc3ncnn3cc2C)cc1F` gave DAGLB inhibitor -2, CendR NRP1 mod 3, Myeloid diff MLP inactive, SENP1 FRET inh -1, MT1-MMP act inh 2 and MIN6 prolif 2.
For O=C(CNC(=O)N1CC(=O)Nc2ccccc21)NCc1ccccc1Cl the results were DAGLB inhibitor -1, CendR NRP1 mod 13, Myeloid diff MLP inactive, SENP1 FRET inh 1, MT1-MMP act inh 2 and MIN6 prolif -1.
`Cc1ccccc1NC(=S)N1CCN(Cc2ccc3c(c2)OCO3)CC1` gave DAGLB inhibitor 0, CendR NRP1 mod 30*, Myeloid diff MLP inactive, SENP1 FRET inh -1, MT1-MMP act inh -2 and MIN6 prolif -2.
Screening CCOc1ccccc1NC(=O)c1cccc(S(=O)(=O)N(Cc2ccccc2)c2ccccc2OC)c1 returned DAGLB inhibitor -8, CendR NRP1 mod 30*, Myeloid diff MLP inactive, SENP1 FRET inh 3, MT1-MMP act inh -9 and MIN6 prolif 0.
C[C@@H]1CN([C@@H](C)CO)C(=O)CCCn2cc(nn2)CO[C@H]1CN(C)C(=O)Oc1ccccc1 was read as DAGLB inhibitor -2, CendR NRP1 mod -1, Myeloid diff MLP inactive, SENP1 FRET inh 0 and MT1-MMP act inh 2.
For CCOc1ccc(NS(=O)(=O)c2ccc(OCC)c3ncccc23)cc1 the results were DAGLB inhibitor -3, CendR NRP1 mod -1, Myeloid diff MLP active, SENP1 FRET inh 2, MT1-MMP act inh 4 and MIN6 prolif -1.
Screening COc1cc(/C=c2\sc3nc(=O)c(-c4ccccc4)nn3c2=O)ccc1OCCC(C)C returned DAGLB inhibitor 0, CendR NRP1 mod 40*, Myeloid diff MLP inactive, SENP1 FRET inh -25 and MT1-MMP act inh -55.
Screening Cc1ccccc1N=Nc1ccc(O)c2ncccc12 returned DAGLB inhibitor 2, CendR NRP1 mod -6, Myeloid diff MLP inconclusive, SENP1 FRET inh 2 and MT1-MMP act inh 0.
CS(=O)(=O)NN1C(=O)c2ccccc2NC1c1c[nH]c2ccccc12 (stereo unspecified) was read as DAGLB inhibitor 2, CendR NRP1 mod -18, Myeloid diff MLP active, SENP1 FRET inh 4, MT1-MMP act inh -28 and MIN6 prolif 4.
For COc1cc(OC)cc(-c2nnc(SCC(=O)N(C(C)C)C(C)C)o2)c1 the results were DAGLB inhibitor -4, CendR NRP1 mod 3, Myeloid diff MLP inactive, SENP1 FRET inh 3, MT1-MMP act inh 2 and MIN6 prolif -1.
For CCN(CC)C(=O)Cn1cc(S(=O)(=O)CC(=O)NCCc2ccccc2)c2ccccc21 the results were DAGLB inhibitor -1, CendR NRP1 mod 10, Myeloid diff MLP inactive, SENP1 FRET inh 0, MT1-MMP act inh 1 and MIN6 prolif -1.
Screening CC(C)CC(=O)[C@@H](O)Cc1ccc(O)cc1 returned CendR NRP1 mod -2, Myeloid diff MLP inactive, SENP1 FRET inh -1 and MT1-MMP act inh 7.
Screening O=C(Nc1ccccc1-c1nnn(CC(=O)N2CCc3ccccc3C2)n1)C1CCC1 returned DAGLB inhibitor -4, CendR NRP1 mod 28*, Myeloid diff MLP inactive, SENP1 FRET inh 0, MT1-MMP act inh 4 and MIN6 prolif 0.
For c1ccc2c(c1)CC(N1CCCCC1)c1ccccc1S2 (stereo unspecified) the results were DAGLB inhibitor -8, CendR NRP1 mod 41*, Myeloid diff MLP inactive, SENP1 FRET inh -3, MT1-MMP act inh -1 and MIN6 prolif -4.
For CCCn1c(C(C)Nc2nc(-c3cc(Cl)c(N)c(Cl)c3)cs2)nc2cc(Cl)c(N3CCCCC3)cc21 (stereo unspecified) the results were DAGLB inhibitor -5, CendR NRP1 mod -8, Myeloid diff MLP inactive, SENP1 FRET inh -9, MT1-MMP act inh -21 and MIN6 prolif -8.
`CC(Cl)C(=O)N1c2ccccc2CCc2ccccc21` (stereo unspecified) gave DAGLB inhibitor 0, CendR NRP1 mod 6, Myeloid diff MLP inactive, SENP1 FRET inh 2, MT1-MMP act inh -4 and MIN6 prolif 3.
